# Source: PubChem
# Most compounds without a hit are left out; they make up all but 2.8% or so of the library.
# PAFAH1B2 FP inh = PAFAH1B2 (human) inhibition; P68402; recombinant PAFAH1B2, FP-rhodamine activity probe, fluorescence polarization; inhibition, % at 3.39 µM; 340,000 compounds, 1.2% hits; AID 492953;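 active = inhibition above the mean of all tested compounds plus 3 SD, cut at about 24% in these data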;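 also: 0% = enzyme with DMSO and 100% = wells lacking PAFAH1B2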
# ABHD4 inh = inhibitors of mouse ABHD4 | purified mABHD4, FP-Rh probe fluorescence polarization | inhibition, % at 8.92 µM | 370,000 compounds, 0.54% hits;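 active = inhibition exceeding the mean over every tested compound plus 3 SD, cut at about 30% in these data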;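 also: 0% = plate median of compound wells and 100% = S159A mutant with DMSO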
#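 system = mouse ABHD4 enzyme, wild type | medium = HEPES pH 7.0, NaCl, Pluronic buffer | also added = FP-Rh probe | incubation = Enzyme–compound pre-incubation 45 min, then probe 60 min, both 25 °C | technique = fluorescence polarization, excitation 525 nm, emission 598 nm, BODIPY TMR filters | controls = S159A mutant high control, sample median low control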
# pPAFAH inh = inhibitors of human plasma PAF acetylhydrolase (pPAFAH) | Q13093 | recombinant pPAFAH, FP-rhodamine probe fluorescence polarization | inhibition, % at 3.39 µM | 330,000 compounds, 1.5% hits | AID 463082;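 active = inhibition above the mean inhibition across the screen plus 3 SD, cut at about 25% in these data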;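 also: inhibitors block binding of the rhodamine activity-based probe so polarization drops; 0% = enzyme with DMSO and 100% = wells lacking pPAFAH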
# PAFAH2 inh = inhibitors of human PAFAH2. Q99487. inhibition, % at 3.39 µM. AID 492956. recombinant PAFAH2, FP-rhodamine activity probe, fluorescence polarization. 340,000 compounds, 0.99% hits;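 active = inhibition above the mean over all tested compounds plus 3 SD, cut at about 30% in these data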;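 also: inhibitors block probe labeling of enzyme so polarization drops; 0% = enzyme with DMSO and 100% = wells lacking PAFAH2 protein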
# HTRA1 inhibitor = blocks human HTRA1 serine peptidase; Q92743; recombinant HTRA1, FP-rhodamine activity-based probe, fluorescence polarization; 340,000 compounds, 0.5% hits; inhibition, % at 5.96 µM; in the data active = inhibition above about 36%;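 also: 0% = enzyme with DMSO and 100% = wells lacking enzyme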
# Target sequence (Q92743 whole entry, looked up): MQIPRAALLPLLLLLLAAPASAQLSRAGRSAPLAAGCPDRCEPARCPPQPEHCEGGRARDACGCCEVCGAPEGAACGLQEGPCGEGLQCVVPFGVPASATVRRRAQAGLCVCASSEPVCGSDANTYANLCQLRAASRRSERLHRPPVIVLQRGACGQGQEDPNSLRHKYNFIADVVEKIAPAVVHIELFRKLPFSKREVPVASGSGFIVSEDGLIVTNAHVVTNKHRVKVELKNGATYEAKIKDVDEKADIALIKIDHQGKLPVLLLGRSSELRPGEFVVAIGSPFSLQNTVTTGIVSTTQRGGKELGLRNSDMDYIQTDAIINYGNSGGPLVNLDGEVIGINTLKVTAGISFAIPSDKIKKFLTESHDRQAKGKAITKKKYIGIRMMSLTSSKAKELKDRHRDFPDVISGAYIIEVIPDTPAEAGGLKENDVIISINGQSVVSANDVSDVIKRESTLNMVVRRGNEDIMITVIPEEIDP
# PAFAH1B3 FP inh = inhibitors of human PAFAH1B3; AID 492972; Q15102; recombinant PAFAH1B3, FP-rhodamine probe, fluorescence polarization; 340,000 compounds, 0.28% hits; inhibition, % at 3.39 µM;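 active = inhibition above the screen-wide average of all tested compounds plus 3 SD, cut at about 25% in these data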;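 also: 0% = enzyme with DMSO only and 100% = wells lacking PAFAH1B3 protein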
# PAFAH2 confirm = PAFAH2 (human) inhibition, confirmed; shares compounds with PAFAH2 inh; recombinant PAFAH2, FP-rhodamine activity probe, fluorescence polarization; 2,300 compounds, 65% hits; inhibition, % at 3.39 µM;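 active = mean inhibition over three repeats above a set limit taken from the earlier primary screen, cut at about 30% in these data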;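 also: inhibitor blocks binding of rhodamine activity probe so polarization falls; 0% = enzyme with DMSO and 100% = wells lacking PAFAH2 protein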
# * hit, by the source's call; x = not tested or not shown.
SMILES,PAFAH1B2 FP inh,ABHD4 inh,pPAFAH inh,PAFAH2 inh,HTRA1 inhibitor,PAFAH1B3 FP inh,PAFAH2 confirm
CCN1C(=O)/C(=C\C=C\c2ccccc2[N+](=O)[O-])SC1=S,7,5,x,12,-1,15,x
COc1ccc(OC)c(S(=O)(=O)N2CCCC(C(=O)N3CCN(Cc4ccccc4)CC3)C2)c1 (stereo unspecified),x,-14,x,x,x,x,x
C[C@H]1COc2cc(Br)ccc2S(=O)(=O)N1Cc1cn(CCC2OCCCO2)nn1,x,5,x,x,x,x,x
CCOc1ccccc1C(=O)N1CCC(Oc2cccnc2)CC1,x,1,x,x,x,x,x
CCCC[C@H]1C2CC(OC(=O)Nc3ccc(C(F)(F)F)cc3)C(C2)[C@H]2CCCCN21 (stereo partly specified),x,-1,x,x,x,x,x
CN(C)CCNC(=O)c1cc2c(=O)n(C)c3ccccc3c2n1C,2,-3,-6,47*,-3,11,2
COc1ccc(O)c(C(=O)c2cnn(C(=O)c3cc(C)oc3C)c2)c1,5,3,2,41*,3,3,21
COc1cccc(C(=O)OCn2nnc3ccccc3c2=O)c1,7,-2,1,37*,-6,9,21
CCOC(=O)[C@@]12CCCC3=C1N(CCC3)C(=O)[C@H]2CC(=O)NCCCN1CCCC1=O,x,-2,x,x,x,x,x
COc1cccc(C(=O)O/N=C(\N)Cc2ccc(Cl)cc2)c1,5,0,19,69*,0,4,56*
CCOC(=O)[C@@]12CN(C(=O)OC(C)(C)C)CC=C1N(Cc1ccc(OC)cc1)C(=O)[C@H]2CC(=O)N1CCCC1,x,5,x,x,x,x,x
Cc1ccc(-n2c(SCC(=O)c3ccc(F)cc3)nnc2-c2cnccn2)cc1,x,-3,x,x,x,x,x
O=C(COC(=O)c1ccc2ncsc2c1)Nc1cccc(Cl)c1,-3,-23,-6,92*,-29,-3,77*
COc1cc(NC(=O)COC(=O)C=C(C)C)c(C)cc1[N+](=O)[O-],-2,1,8,61*,-8,9,28
Nc1ccc(N2CCN(c3ccc(F)cc3)CC2)cc1,-2,8,0,-2,28,5,x
CCN(C(=O)c1ccc2c(c1)OCO2)C12CC3CC(CC(C3)C1)C2,11,-1,7,40*,-9,5,35*
CCCCCCCOC(=O)c1ccc(OC(=O)c2cccnc2)cc1,16,-19,5,47*,-16,6,32*
O=C(Nc1ccc(Oc2ccc(NC(=O)C3CCCO3)cc2)cc1)C1CCCO1 (stereo unspecified),1,5,1,14,-1,3,x
CCOc1ccc(C(=O)OCC(=O)NCC2CCCO2)cc1 (stereo unspecified),5,1,3,48*,0,7,28
Cc1nc2ccccn2c1C(=O)/C=C/c1ccc(F)cc1,-1,-7,-6,-8,-8,-1,x
CNC(=O)C1(c2ccccc2)CCCCC1,x,4,x,x,2,x,x
COc1ccc(C2=CCN(C)C(=O)N2c2ccc([N+](=O)[O-])cc2)cc1,x,0,x,x,x,x,x
O=C(Nc1ccc(Br)c(C(F)(F)F)c1)[C@@H]1CC=C[C@@H]2CCN(CC3CC3)C(=O)[C@@H]21,x,2,x,x,x,x,x
C=CCNC(=O)COC(=O)c1ccc(C)c(NC(=O)c2ccco2)c1,5,1,1,36*,-3,0,30*
COc1ccc(/C=C/C(=O)OCC(=O)NC(=O)NC(C)(C)C)cc1,8,-5,1,38*,-3,2,20
SMILES,PAFAH1B2 FP inh,ABHD4 inh,pPAFAH inh,PAFAH2 inh,HTRA1 inhibitor,PAFAH1B3 FP inh,PAFAH2 confirm
CC12CCC(C(=O)N(CSC(=S)N/N=C\c3ccccc3O)C1=O)C2(C)C (stereo unspecified),11,20,5,38*,26,5,25
COC(=O)[C@]12C[C@H](CC(=O)N3CCN(C(=O)C4CC4)CC3)C(=O)N(Cc3ccc(Cl)cc3Cl)C1=C[C@H](C(C)(C)C)O[C@@H]2C,x,-21,x,x,x,x,x
COc1ccc(N2CCN(CCCNC(=O)COc3ccc(C)cc3)CC2)cc1,x,0,x,x,x,x,x
COc1ccccc1-n1nnnc1SCC(=O)N1CCCC1=O,3,8,-2,51*,6,-3,42*
CSc1nsc(/C=C/Nc2ccc(F)cc2)c1C#N,0,2,9,-7,-13,-9,x
COc1cc(/C=C2\SC(=O)N(Cc3ccc(F)cc3)C2=O)cc([N+](=O)[O-])c1O,5,10,x,29,6,5,x
COc1cccc(CO[C@H]2C=C[C@@H](c3ccccc3)O[C@@H]2COC(C)=O)c1,x,0,x,x,x,x,x
COc1ccccc1CNC(=O)COC(=O)c1cc(C)nc2ccccc12,5,0,-4,-3,-13,4,x
O=C(COC(=O)c1ccc2c(c1)OCO2)Nc1cccc(F)c1,0,6,7,81*,-12,-3,84*
c1ccc(OC2CCN(c3ncnc4sccc34)CC2)cc1,x,-13,x,x,x,x,x
CCc1ccc(NC(=O)CSc2nc3ccccc3c(=O)n2CCCC(=O)NCCCN2CCOCC2)cc1,3,-5,3,196*,-4,6,2
Cc1cccc(NC(=O)COC(=O)CC2CCCC2)c1C,5,-3,x,52*,3,-3,38*
COc1cc(C(=O)OCC(=O)Nc2cc(S(=O)(=O)N3CCOCC3)ccc2C)ccc1OCC(C)C,-2,-4,6,58*,-12,1,49*
O=C(COC(=O)c1ccccc1)NC12CC3CC(CC(C3)C1)C2,3,3,5,79*,-3,2,89*
CCOC(=O)c1sc(N2C(=O)C(O)=C(C(=O)c3ccco3)C2c2cccc([N+](=O)[O-])c2)nc1C (stereo unspecified),-2,-68,12,42*,-47,6,30*
Cc1cc(C(=O)OCC(=O)Nc2ccccc2C#N)c(C)o1,1,-2,x,43*,2,2,32*
CCCCOC(=O)c1ccc(NC(=O)COC(=O)c2ccc3ncsc3c2)cc1,-4,-26,-4,61*,-12,0,63*
O=c1cc(-c2ccccc2)nc2nc(-c3ccco3)[nH]n12,11,9,6,42*,-15,7,7
O=C(COC(=O)c1cccnc1Cl)NC1CCCCCC1,5,4,8,73*,4,7,66*
